Data on 8 compounds can be found in ChEMBL document CHEMBL1821621, “Isolation and biological evaluation of jatrophane diterpenoids from Euphorbia dendroides” (J Nat Prod, 2011).

For data set [1], the target named is T1, ATP-dependent translocase ABCB1 (Homo sapiens, UniProt P08183). Kind of data set: Reversal of MDR1-mediated paclitaxel resistance in multidrug resistant human NCI-H460 cells assessed as combination index at 1 uM after 72 hrs by SRB assay. The note with it: nci-h460, 72 h. The format is cell-based. A digest of the protocol:
(§1)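 Resistant NCI-H460/R cells received 1, 2.5 or 5 μM compound simultaneously with 0.0055 μM paclitaxel for 72 h. Growth was read by SRB assay. Relative reversion = IC50 of paclitaxel / IC50 of the combination. Interaction was scored by the combination index method (median effect, multiple drug effect equation).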

Data set [2] addresses T1, ATP-dependent translocase ABCB1. The data set can be described thus: Reversal of MDR1-mediated paclitaxel resistance in multidrug resistant human NCI-H460 cells assessed as Rho123 accumulation at 20 uM after 30 mins by FACScalibur flow cytometry relative to control. Format: cell-based. The note with it: nci-h460, 0.5 h. A digest of the protocol: (§2)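 NCI-H460/R cells were grown to 80% confluence, trypsinized and resuspended in medium containing Rho123. They were treated with compound at 5 or 20 μM for 30 min at 37 °C in 5% CO2, and Rho123 fluorescence (FL2-H) was read by flow cytometry. FAR = FL2-H of treated MDR cells / FL2-H of untreated MDR control.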
A general note: In flow cytometry, cells or beads pass a laser one at a time.

For data set [3] the target is unchanged. Kind of data set: Reversal of MDR1-mediated paclitaxel resistance in multidrug resistant human NCI-H460 cells assessed as Rho123 accumulation at 5 uM after 30 mins by FACScalibur flow cytometry relative to control. The format is cell-based. The conditions noted are these: nci-h460, 0.5 h. The essentials: as §2
Data set [4] shares this target. The data set can be described thus: Reversal of MDR1-mediated doxorubicin resistance in multidrug resistant human NCI-H460 cells assessed as combination index at 5 uM after 72 hrs by SRB assay. The note with it: nci-h460, 72 h.
For data set [5] the target is unchanged. The data set can be described thus: Reversal of MDR1-mediated doxorubicin resistance in human NCI-H460 cells assessed as ratio of compound IC50 to IC50 of paclitaxel at 5 uM after 72 hrs by SRB assay. The conditions noted are these: nci-h460, 72 h, in the assay text read “IC50 of doxorubicin” for “IC50 of paclitaxel”. The format is cell-based. A digest of the protocol: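 NCI-H460/R cells received 5 μM compound simultaneously with 0.055 μM doxorubicin for 72 h, read by SRB. Relative reversion = IC50 of doxorubicin alone / IC50 of the combination. Values are the mean ± standard deviation of five independent experiments, with IC50 by linear regression.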
In general terms: Sulforhodamine B stains cellular protein and so reports cell mass.

In another data set the test system is DLD-1. The data set can be described thus: Anticancer activity against human DLD1 cells after 72 hrs by SRB assay. The format is functional, cell-based. The conditions noted are these: DLD-1, 72 h. The essentials: (§3)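 Cells were seeded in 96-well plates and left overnight: NCI-H460 and DLD-1 at 2000 cells/well, U-87 MG and NCI-H460/R at 4000 cells/well. NCI-H460/R was selected from NCI-H460 and kept in 100 nM doxorubicin. Compound exposure lasted 72 h. Cellular protein was stained with sulforhodamine B, and IC50 was obtained by linear regression.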

Data set [6] concerns NCI-H460. Kind of data set: Anticancer activity against multidrug resistant human NCI-H460 cells after 72 hrs by SRB assay. The format is functional, cell-based. The note with it: NCI-H460, 72 h. A digest of the protocol: as §3
Data set [7] relates to NCI-H460. Kind of data set: Anticancer activity against human NCI-H460 cells after 72 hrs by SRB assay. The format is functional, cell-based. The note with it: NCI-H460, 72 h. The essentials: as §3
Data set [8] addresses T1, ATP-dependent translocase ABCB1. Kind of data set: Reversal of MDR1-mediated paclitaxel resistance in multidrug resistant human NCI-H460 cells assessed as combination index at 2.5 uM after 72 hrs by SRB assay. The format is cell-based. The note with it: nci-h460, 72 h. The essentials:
as §1

Data set [9] shares this target. The data set can be described thus: Reversal of MDR1-mediated paclitaxel resistance in human NCI-H460 cells assessed as ratio of compound IC50 to IC50 of paclitaxel at 1 uM after 72 hrs by SRB assay. Format: cell-based. The note with it: nci-h460, 72 h. A digest of the protocol:
as §1

Data set [10] shares this target. Kind of data set: Reversal of MDR1-mediated paclitaxel resistance in multidrug resistant human NCI-H460 cells assessed as combination index at 5 uM after 72 hrs by SRB assay. Format: cell-based. The conditions noted are these: nci-h460, 72 h. A digest of the protocol: as §1
Data set [11] can be described thus: Anticancer activity against human U87MG cells after 72 hrs by SRB assay. Format: functional, cell-based, U-87MG ATCC. The note with it: U-87 MG. The essentials:
as §3

The target in data set [12] is T1, ATP-dependent translocase ABCB1. Kind of data set: Reversal of MDR1-mediated paclitaxel resistance in human NCI-H460 cells assessed as ratio of compound IC50 to IC50 of paclitaxel at 2.5 uM after 72 hrs by SRB assay. The format is cell-based. The conditions noted are these: nci-h460, 72 h. The essentials: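 Growth was read by SRB assay. Relative reversion = IC50 of paclitaxel / IC50 of the combination. Interaction was scored by the combination index method (median effect, multiple drug effect equation).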

Some results are limits rather than exact numbers.

T1 sequence (P08183 whole entry): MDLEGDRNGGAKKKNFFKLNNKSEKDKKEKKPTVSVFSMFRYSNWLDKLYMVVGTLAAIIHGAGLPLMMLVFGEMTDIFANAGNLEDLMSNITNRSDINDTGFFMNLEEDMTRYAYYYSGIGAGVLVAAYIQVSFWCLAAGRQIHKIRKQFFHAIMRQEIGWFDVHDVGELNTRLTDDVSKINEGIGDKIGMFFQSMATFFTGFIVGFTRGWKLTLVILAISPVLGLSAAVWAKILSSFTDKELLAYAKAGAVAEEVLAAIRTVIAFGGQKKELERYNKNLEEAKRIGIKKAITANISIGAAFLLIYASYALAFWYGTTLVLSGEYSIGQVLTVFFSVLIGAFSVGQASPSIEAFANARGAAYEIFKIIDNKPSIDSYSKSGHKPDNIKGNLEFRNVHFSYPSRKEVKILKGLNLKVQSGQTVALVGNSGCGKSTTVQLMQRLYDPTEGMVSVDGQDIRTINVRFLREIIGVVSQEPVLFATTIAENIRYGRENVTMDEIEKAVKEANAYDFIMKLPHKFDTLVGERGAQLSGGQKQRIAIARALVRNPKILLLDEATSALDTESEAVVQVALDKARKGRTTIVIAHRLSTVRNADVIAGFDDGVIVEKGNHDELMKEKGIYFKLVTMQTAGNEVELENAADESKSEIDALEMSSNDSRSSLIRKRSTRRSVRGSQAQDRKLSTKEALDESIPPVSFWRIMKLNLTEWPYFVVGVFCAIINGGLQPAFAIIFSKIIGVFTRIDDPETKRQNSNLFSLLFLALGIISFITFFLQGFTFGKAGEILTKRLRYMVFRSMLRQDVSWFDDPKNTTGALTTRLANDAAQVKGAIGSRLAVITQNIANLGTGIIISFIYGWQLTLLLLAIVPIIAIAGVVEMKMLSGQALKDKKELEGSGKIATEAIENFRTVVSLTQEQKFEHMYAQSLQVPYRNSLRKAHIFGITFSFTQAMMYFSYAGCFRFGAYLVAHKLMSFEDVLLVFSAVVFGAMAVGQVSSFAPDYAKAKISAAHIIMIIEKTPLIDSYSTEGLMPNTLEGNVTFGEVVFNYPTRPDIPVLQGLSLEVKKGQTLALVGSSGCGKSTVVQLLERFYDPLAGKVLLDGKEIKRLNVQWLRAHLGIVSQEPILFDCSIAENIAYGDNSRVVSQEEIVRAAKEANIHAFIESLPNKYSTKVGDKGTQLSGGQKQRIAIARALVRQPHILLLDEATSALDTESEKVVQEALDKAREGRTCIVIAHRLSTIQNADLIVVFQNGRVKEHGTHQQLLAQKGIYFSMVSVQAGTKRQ

In the case of `C=C1[C@@H](OC(=O)C(C)C)[C@@H](OC(C)=O)[C@@H](OC(=O)c2cccnc2)C(C)(C)/C=C/[C@@H](C)C(=O)[C@@]2(O)C[C@H](C)[C@H](OC(=O)CC)[C@@H]2[C@H]1OC(C)=O` [EUPHODENDROPHANE A], the “fractional inhibitory concentration index (FICI)” value in [1] is given as under 0.5; in [4], under 0.5; in data set [8], under 1; in data set [10], under 0.5. For the same compound, the Ratio in data set [2] is 3.2; in [3], 2.1. Also, the “Ratio IC50” value is reported as 19 in data set [5], 3 in data set [9] and 19 in data set [12]. Also, the IC30 with DLD-1 came to 7.3 µM; with NCI-H460 [6], 26.6 µM; in the data set on NCI-H460 [7], 31 µM; in [11], 74.7 µM. In addition, the IC50 is 59.3 µM with DLD-1, 44.8 µM with NCI-H460 [6], 46.6 µM in the data set with NCI-H460 [7] and 155 µM in data set [11].

`CC(=O)O[C@H]1C(=O)[C@@]2(C)[C@H]([C@H](OC(=O)c3ccccc3)[C@]3(O)C[C@H](OC(=O)[C@H](O)[C@@H](NC(=O)c4ccccc4)c4ccccc4)C(C)=C1C3(C)C)[C@]1(OC(C)=O)CO[C@@H]1C[C@@H]2O` [PACLITAXEL]: the IC30 with DLD-1 was 0.023 µM; in the data set on NCI-H460 [6], 0.44 µM; in the data set with NCI-H460 [7] it was 0.0036 µM; in [11], 0.049 µM. Further, the IC50 in the data set with DLD-1 worked out at 0.039 µM; in the data set on NCI-H460 [6] it was 2.08 µM; in the data set on NCI-H460 [7], 0.0094 µM; in data set [11], 0.09 µM.

With `C=C1[C@@H](OC(=O)C(C)C)[C@@H](OC(=O)c2ccccc2)[C@@H](OC(C)=O)C(C)(C)/C=C/[C@@H](C)C(=O)[C@@]2(O)C[C@H](C)[C@H](OC(=O)CC)[C@@H]2[C@H]1OC(C)=O` [EUPHODENDROPHANE E], the IC30 is 13.7 µM in the data set on DLD-1, 15.2 µM in the data set with NCI-H460 [6], 8.3 µM in the data set on NCI-H460 [7] and 14.1 µM in data set [11]. The IC50 with DLD-1 was found to be 37.9 µM; in the data set on NCI-H460 [6], 49.8 µM; in the data set on NCI-H460 [7], 21.9 µM; in data set [11] it was 73.1 µM.

Take `C=C1[C@@H](OC(=O)C(C)C)[C@@H](OC(C)=O)[C@@H](OC(=O)c2cccnc2)C(C)(C)/C=C/[C@@H](C)C(=O)[C@@]2(O)C[C@H](C)[C@H](OC(=O)C(C)C)[C@@H]2[C@H]1OC(C)=O` [EUPHODENDROPHANE B]: the “fractional inhibitory concentration index (FICI)” value is under 1 in data set [1], under 0.5 in data set [4], under 1 in data set [8] and under 0.5 in data set [10]. Further, the Ratio in [2] amounted to 3; in [3] it was 1.9. The “Ratio IC50” value worked out at 28 in data set [5], 11 in data set [9] and 25 in data set [12]. Further, the 30% effect concentration (IC30) in the data set with DLD-1 came to 4.8 µM; in the data set on NCI-H460 [6], 3.9 µM; in the data set on NCI-H460 [7], 6.1 µM; in data set [11], 6.8 µM. The IC50 stood at 22.1 µM with DLD-1, 17.2 µM in the data set with NCI-H460 [6], 16.2 µM in the data set on NCI-H460 [7] and 108 µM in data set [11].

Take `CC1=C[C@@H]2[C@H](C1=O)[C@H](O)C(C)=C[C@H]1[C@@H]3C(C)(C)[C@]3(OC(=O)C(C)C)[C@H](OC(=O)c3ccccc3)[C@@H](C)[C@]21O` [EUPHODENDRIANE A]: the IC30 in the data set on DLD-1 amounted to 13.3 µM; in the data set with NCI-H460 [6], 15.7 µM; with NCI-H460 [7], 7 µM; in [11], 33.2 µM. The IC50 in the data set with DLD-1 amounted to 27.4 µM; with NCI-H460 [6], 26 µM; in the data set on NCI-H460 [7], 14.3 µM; in data set [11], 60.1 µM.

`CC(=O)OC/C1=C/[C@H]2[C@@H](OC(C)=O)[C@](C)(OC(C)=O)C[C@]2(OC(C)=O)C(=O)[C@H](C)/C=C/C(C)(C)[C@H](OC(=O)c2cccnc2)[C@H](OC(C)=O)[C@@H]1OC(=O)C(C)C` [EUPHODENDROPHANE F]: the IC30 turned out to be 38.8 µM with DLD-1, 51.9 µM in the data set with NCI-H460 [6], 4.8 µM in the data set with NCI-H460 [7] and 27.3 µM in data set [11]. The IC50 in the data set with DLD-1 was found to be 75.3 µM; with NCI-H460 [6], 90.8 µM; in the data set on NCI-H460 [7], 14.8 µM; in data set [11] it was 65.5 µM.

As to `C=C1[C@@H](OC(C)=O)[C@@H](OC(=O)c2ccccc2)[C@@H](OC(C)=O)C(C)(C)/C=C/[C@@H](C)C(=O)[C@@]2(O)C[C@H](C)[C@H](OC(=O)C(C)C)[C@@H]2[C@H]1OC(C)=O` [EUPHODENDROPHANE D], the IC30 with DLD-1 stood at 14.2 µM; in the data set on NCI-H460 [6], 14.6 µM; in the data set on NCI-H460 [7], 11.7 µM; in [11], 10.4 µM. Also, the IC50 with DLD-1 stood at 42.7 µM; with NCI-H460 [6] it was 30.1 µM; in the data set with NCI-H460 [7], 21.3 µM; in data set [11], 52.6 µM.

On to `COc1ccc(CCN(C)CCCC(C#N)(c2ccc(OC)c(OC)c2)C(C)C)cc1OC` (stereo not drawn), for which the “fractional inhibitory concentration index (FICI)” value is under 1 in data set [1], under 0.5 in data set [4], under 0.5 in data set [8] and under 0.5 in data set [10].

The IC30 is the concentration at which the effect reaches the 30% level. Low values mean an effect from little substance, high ones a need for much substance. The term IC50 denotes the point on the concentration scale where inhibition reaches its midpoint.
